The nature of series [1]: Human bioavailability study: 24 h urinary excretion. As to conditions: humans; for 24 h urinary excretion, Snack: after 75 g baked snack; for 24 h urinary excretion, Snack / 24 h urinary excretion, Vegetable meal: per mg intake of corresponding compound; for 24 h urinary excretion, Vegetable meal: after 461 g vegetable meal. It counts as in vivo. In outline: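 Adult volunteers fasted overnight (≥10 h), then gave a fasted blood sample and spot urine. Each study meal was eaten within a targeted 15 min under nurse supervision. Urine was collected over 24 h postprandially, extracted liquid-liquid and analysed by LCMS for aglycones plus glucuronide, glucoside and sulfate conjugates. Results were expressed per mg intake, and the two meals were compared by paired t-test.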

For series [2] the following is noted: ref Rothwell, Day, & Morgan, 2005; cited from earlier work.
The test system of a further series is Caco-2/TC7 cells. The series is described as follows: Uptake of quercetin and apigenin by Caco-2/TC7 cells from digestates. It counts as in vitro ADME. As to conditions: all digestates and DMEM-only control; p < 0.05. The method, boiled down:
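Clear supernatants from simplified simulated stomach/small-intestine digestion (with amylase) were diluted 1:1 in DMEM and applied to Caco-2/TC7 cells; DMEM with 40 µM quercetin or apigenin served as control. Uptake was summed from metabolites in medium, metabolites in cells and aglycone in cells, and the rate was this total divided by time. Mean ± SD, n = 3.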

A short description of series [3]: Determination of phytochemicals in food products. As to conditions: for change during the baking process (dough to final product): snack ratio broccoli:onion:carrot:parsley = 2.1:5.5:11.4:1.
For a further series, the system named is Caco-2/TC7 monolayer. The series can be described thus: Transport. It counts as in vitro ADME. As to conditions: p < 0.05. In outline: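 Snack or vegetable-mix samples went through a simplified simulated gastric/small-intestinal digestion including amylase, run to completion and centrifuged to clear supernatant. Supernatant mixed 1:1 with DMEM was applied to Caco-2/TC7 monolayers; DMEM with 40 µM quercetin or apigenin served as the buffer control. Papp = (dQ/dt)/(Co·A), from total basolateral metabolites plus aglycone; mean ± SD, n = 3.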

Series [4] in a line: In vitro gastric-duodenal digestion. It counts as in vitro ADME. As to conditions: both snack and vegetable meals.

This is an account of results in article PMC6189524 (Journal of Functional Foods, 2018).

With `O=c1cc(-c2ccc(O)cc2)oc2cc(O[C@@H]3O[C@H](CO)[C@@H](O)[C@H](O)[C@H]3O)cc(O)c12` [A-7-Glc, apigenin-7-O-glucoside], in series [1], the “24 h urinary excretion, Difference (absolute) vegetable meal vs snack” value (“24 h urinary excretion, Difference” for short) came to 0.05 nmol per mg intake; the “24 h urinary excretion, Snack” value is on record as 0.15 ± 0.4 nmol/mg intake; the “24 h urinary excretion, Vegetable meal” value turned out to be 0.21 ± 0.3 nmol/mg intake.
The matching figures for `O=C(O)[C@H]1O[C@@H](Oc2cc(O)c3c(=O)cc(-c4ccc(O)cc4)oc3c2)[C@H](O)[C@@H](O)[C@@H]1O` [A-7-GlcA]: 0.99 nmol per mg intake, 6.32 ± 8.1 nmol/mg intake and 5.33 ± 6.6 nmol/mg intake.
With `COc1cc(-c2oc3cc(O)cc(O)c3c(=O)c2O[C@@H]2O[C@H](C(=O)O)[C@@H](O)[C@H](O)[C@H]2O)ccc1O` [IR-3-GlcA, isorhamnetin-3-glucuronide], in series [1], the “24 h urinary excretion, Difference” value is 1.07 nmol per mg intake; the “urinary levels in 24 h urine, snack versus vegetable meal (paired t-test)” value is on record as “significantly differed”; the “24 h urinary excretion, Snack” value is 1.60 ± 2.0 nmol/mg intake; the “24 h urinary excretion, Vegetable meal” value was found to be 2.67 ± 2.7 nmol/mg intake.
Take `O=c1c(O[C@@H]2O[C@H](CO)[C@@H](O)[C@H](O)[C@H]2O)c(-c2ccc(O)c(O)c2)oc2cc(O)cc(O)c12` [Quercetin-3-Glc, quercetin-3-O-glucoside]: in series [1], the “24 h urinary excretion, Difference” value is reported as 0.03 nmol per mg intake; the “24 h urinary excretion, Snack” value is reported as 0.04 ± 0.1 nmol/mg intake; the “24 h urinary excretion, Vegetable meal” value is 0.07 ± 0.1 nmol/mg intake.
Take `O=C(O)[C@H]1O[C@@H](Oc2c(-c3ccc(O)c(O)c3)oc3cc(O)cc(O)c3c2=O)[C@H](O)[C@@H](O)[C@@H]1O` [Quercetin-3-GlcA, quercetin-3-glucuronide]: in series [1], the “24 h urinary excretion, Difference” value is recorded as 0.23 nmol per mg intake; the “24 h urinary excretion, Snack” value is recorded as 4.17 ± 3.3 nmol/mg intake; the “24 h urinary excretion, Vegetable meal” value is 4.40 ± 2.5 nmol/mg intake.
For the molecule `O=c1c(OS(=O)(=O)O)c(-c2ccc(O)c(O)c2)oc2cc(O)cc(O)c12` [Quercetin-3-sulfate], in series [1], the “24 h urinary excretion, Difference” value is 0.79 nmol per mg intake; the “24 h urinary excretion, Snack” value turned out to be 2.58 ± 1.9 nmol/mg intake; the “24 h urinary excretion, Vegetable meal” value is 3.36 ± 1.8 nmol/mg intake.
As for `CC(=O)N[C@@H](CSC(=S)NCCCC[S+](C)[O-])C(=O)O` (stereo partly drawn) [Sulforaphane-NAC, sulforaphane-N-acetyl-cysteine], in series [1], the “24 h urinary excretion, Difference” value is recorded as 236.4 nmol per mg intake; the “urinary levels in 24 h urine, snack versus vegetable meal (paired t-test)” value is “approached significance”; the “24 h urinary excretion, Snack” value was 272.17 ± 280.8 nmol/mg intake; the “24 h urinary excretion, Vegetable meal” value turned out to be 508.54 ± 450.9 nmol/mg intake.
Turning to `C[S+]([O-])CCCCN=C=S` (stereo not drawn) [Sulforaphane], in series [1], the “24 h urinary excretion, Difference” value stood at 7.47 nmol per mg intake; the “24 h urinary excretion, Snack” value is 36.25 ± 27.9 nmol/mg intake; the “24 h urinary excretion, Vegetable meal” value is reported as 43.72 ± 44.2 nmol/mg intake.
On to `O=c1cc(-c2ccc(O)cc2)oc2cc(O)cc(O)c12` [apigenin], for which, in series [1], the “24 h urinary excretion, Difference” value was determined as 0.19 nmol per mg intake; the “urinary levels in 24 h urine, snack versus vegetable meal (paired t-test)” value is “not significantly different”; the “24 h urinary excretion, Snack” value came out at 3.37 ± 6.6 nmol/mg intake; the “24 h urinary excretion, Vegetable meal” value worked out at 3.55 ± 4.6 nmol/mg intake. For the same molecule, in series [2], the “lipophilicity compared to quercetin” value was “higher lipophilicity”. For the same molecule, the “rate of uptake compared to quercetin” value in the series with Caco-2/TC7 cells is recorded as “significantly higher”. The “change during the baking process (dough to final product)” value (“change during the baking process” for short) in series [3] was “+6%”. Further, in the series with Caco-2/TC7 monolayer, the “Papp compared to quercetin” value was “higher”.
For the molecule `C[S+]([O-])CCCC/C(=N\OS(=O)(=O)O)S[C@@H]1O[C@H](CO)[C@@H](O)[C@H](O)[C@H]1O` (stereo partly drawn) [glucoraphanin], in series [1], the “urinary levels in 24 h urine, snack versus vegetable meal (paired t-test)” value is “not significantly different”. Further, in series [3], the “change during the baking process” value is on record as −14%.
Consider `CC1=C[C@H](O)CC(C)(C)[C@H]1/C=C/C(C)=C/C=C/C(C)=C/C=C/C=C(C)/C=C/C=C(C)/C=C/C1=C(C)C[C@@H](O)CC1(C)C` [lutein], for which the “present in the liquid phase after in vitro digestion” value in series [4] is reported as “around 0.4 mg”.
As for `O=c1c(O)c(-c2ccc(O)c(O)c2)oc2cc(O)cc(O)c12` [quercetin], in series [1], the “24 h urinary excretion, Difference” value was 0.38 nmol per mg intake; the “urinary levels in 24 h urine, snack versus vegetable meal (paired t-test)” value is “not significantly different”; the “24 h urinary excretion, Snack” value came out at 0.34 ± 0.7 nmol/mg intake; the “24 h urinary excretion, Vegetable meal” value came to 0.72 ± 1.3 nmol/mg intake. For the same molecule, the “change during the baking process” value in series [3] is listed as “+12%”.
Consider `CC1=C(/C=C/C(C)=C/C=C/C(C)=C/C=C/C=C(C)/C=C/C=C(C)/C=C/C2=C(C)CCCC2(C)C)C(C)(C)CCC1` [β-carotene], for which the “yield in the final product” value in series [3] (dough with only carrots, after baking) is on record as 31.8 % (w/w). Besides, in series [3] (final snack product), the “threshold value above which lost during the baking process” value was 10–13 mg per 100 g dry matter. Also, the “present in the liquid phase after in vitro digestion” value in series [4] was “no detectable”.
